Measured values reported in PubChem BioAssay.
Active and inactive are the calls of the source.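 How the source made its calls, unless noted: active means NADPH fluorescence slope more negative than the mean of all samples by about 3 SD, 99.7% confidence; inactive means the rest.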

Experiments:
[1] = inhibitors of TNFa-induced NFkB p65 translocation, primary screen, imaging, HUVEC, MLSMR starter and 10KST1 sets (AID 438;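 active means inhibition above 20% together with a positive visual image hit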;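 further: compound added about 3h40 before a 20 min TNFalpha stimulation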;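 on inhibition: signal is the nuclear over cytoplasmic p65 intensity ratio per well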); conditions: HUVEC TNFa-induced p65 nuclear translocation; cell count: measured here: nuclei count (cytotoxicity indicator), at 2.08 µM; inhibition: at 2 µM, stronger effect = higher value, 0% TNFa-plus-vehicle, 100% no-TNFa wells
[2] = inhibitors of E-selectin induction by TNFa, primary screen, imaging, HUVEC, immunofluorescence, MLSMR starter and 10KST1 sets (AID 487;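 active means visually confirmed hit in the image check and inhibition above 20%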;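 on inhibition: signal is fraction of cell area covered by stained E-selectin grains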;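 on nuclei count: 100% = median nuclei count of all wells on the same plate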); conditions: HUVEC TNFalpha-induced E-selectin immunofluorescence imaging, at 2 µM; inhibition: stronger effect = higher value; nuclei count: measured here: cell number, toxicity
[3] = DUSP6 inhibitors restoring Erk phosphorylation by chemical complementation, primary imaging in DUSP6-transfected HeLa (AID 609;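 active means compounds giving at least 50% inhibition in the cell-based MKP-3 phosphatase rescue imaging test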;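 on inhibition: phospho-Erk level distribution per well compared with pooled transfected vehicle control wells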); conditions: HeLa MKP-3 transfected, phospho-Erk imaging KS statistic, at 10 µM, cells stimulated with TPA for 15 min
[4] = biological target: Dual specificity protein phosphatase 6 (Homo sapiens) (UniProt Q16828); test: as above; conditions: HeLa MKP-3 transfected, phospho-Erk imaging KS statistic; at 10 µM; stronger effect = higher value; cells stimulated with TPA for 15 min
[5] = biological target: Voltage-gated potassium channel subunit beta-2 (Rattus norvegicus) (UniProt P62483); test: KvBeta enzyme negative modulators, primary screen, biochemical, NADPH fluorescence (AID 622;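 active means fluorescence slope higher than the sample average by over 3 SD, cut at about -0.22 in these data, passing the limit was not always enough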;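 further: slope of raw intensity against log time taken from 70 to 1610 s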); conditions: recombinant KvBeta, 4-cyanobenzaldehyde reduction, at 10 µM, stronger effect = higher value
[6] = biological target: Voltage-gated potassium channel subunit beta-2 (Rattus norvegicus) (UniProt P62483); test: KvBeta positive modulators, primary screen, biochemical, NADPH fluorescence (AID 623); conditions: Recombinant KvBeta, NADPH fluorescence decrease slope, 10 min; at 10 µM; stronger effect = lower value;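 further: fluorescence intensity change per second fitted from 20 to 320 s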
[7] = biological target: Alpha-2C adrenergic receptor (Homo sapiens) (UniProt P18825); test: modulators of alpha2C/GIRK thallium flux, primary screen, cell-based, HEK293 alpha2C/GIRK1/2 (AID 624;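 active means fluorescence slope after compound addition differing from the mean of all screened samples at 99.7% confidence, in either direction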;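 further: slope of fluorescence ratio to pre-addition baseline per second over 15 to 24 s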); conditions: thallium flux BTC fluorescence, at 10 µM, actives lie on both sides
[8] = inhibitors of larval lipid processing in zebrafish, primary screen, whole organism, PED6 fluorescence, gall bladder and intestine (AID 686;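 active means a full or partial loss of lipid-probe fluorescence in the fish gall bladder, intestine or both, judged by eye; inactive means no fluorescence loss, or compound toxic to the fish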;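 further: larvae 5 to 7 days old with five fish per well; signal comes from phospholipase A2 cleavage of quenched PED6 carried via bile; overnight exposure to compound and PED6 before scoring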); conditions: Zebrafish larvae PED6 lipid processing, fluorescence scoring; screened at 20 µM (by protocol)
Method in brief: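 System: live zebrafish larvae aged 5-7 days, whole organism; measure: graded gall bladder and intestinal fluorescence inhibition per well; incubation: overnight exposure; reagent: ingested quenched lipid PED6 at 100 nM; signal: By-eye fluorescence microscopy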

[9] = inhibitors of Chlamydomonas gravitaxis, primary screen, whole organism, Chlamydomonas reinhardtii, WT vs cilia-less mutant, absorbance, 96-well (AID 463189;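 active means inhibition at or above 50% relative to wild type and mutant plate controls; inactive means inhibition below 50%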;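 further: 0% = wild type cc124 cells in DMSO and 100% = ciliumless bld1 mutant cells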); conditions: OD600 absorbance, 2 days, at 10 µM, stronger effect = higher value
[10] = measured here: cell density z-score
[11] = measured here: nuclear c-Myc green intensity z-score
[12] = measured here: nuclear pErk red intensity z-score, stronger effect = higher value

Chain of Alpha-2C adrenergic receptor (Homo sapiens) (P18825 whole entry, looked up): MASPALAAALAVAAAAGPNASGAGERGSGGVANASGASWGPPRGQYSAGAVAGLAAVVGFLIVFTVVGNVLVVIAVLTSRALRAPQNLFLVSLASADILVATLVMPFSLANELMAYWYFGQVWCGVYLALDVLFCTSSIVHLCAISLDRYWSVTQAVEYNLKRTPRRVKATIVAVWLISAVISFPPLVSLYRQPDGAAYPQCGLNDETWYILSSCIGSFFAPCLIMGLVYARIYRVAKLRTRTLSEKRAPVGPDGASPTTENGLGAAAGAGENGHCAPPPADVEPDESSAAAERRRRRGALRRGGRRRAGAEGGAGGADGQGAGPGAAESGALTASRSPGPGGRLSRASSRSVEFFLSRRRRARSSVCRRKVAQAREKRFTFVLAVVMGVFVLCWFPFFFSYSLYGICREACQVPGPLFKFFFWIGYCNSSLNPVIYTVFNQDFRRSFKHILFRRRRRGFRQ
Chain of Dual specificity protein phosphatase 6 (Homo sapiens) (Q16828 whole entry, looked up): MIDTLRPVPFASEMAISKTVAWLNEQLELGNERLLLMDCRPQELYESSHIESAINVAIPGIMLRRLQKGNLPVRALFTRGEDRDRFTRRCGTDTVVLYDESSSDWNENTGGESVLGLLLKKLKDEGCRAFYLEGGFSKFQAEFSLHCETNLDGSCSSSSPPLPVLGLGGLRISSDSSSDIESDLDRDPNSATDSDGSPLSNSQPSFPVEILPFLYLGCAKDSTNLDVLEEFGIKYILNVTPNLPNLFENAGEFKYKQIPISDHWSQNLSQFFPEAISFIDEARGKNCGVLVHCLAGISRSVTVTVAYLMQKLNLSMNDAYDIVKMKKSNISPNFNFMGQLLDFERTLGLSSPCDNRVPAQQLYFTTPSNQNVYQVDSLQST
Chain of Voltage-gated potassium channel subunit beta-2 (Rattus norvegicus) (P62483 whole entry, looked up): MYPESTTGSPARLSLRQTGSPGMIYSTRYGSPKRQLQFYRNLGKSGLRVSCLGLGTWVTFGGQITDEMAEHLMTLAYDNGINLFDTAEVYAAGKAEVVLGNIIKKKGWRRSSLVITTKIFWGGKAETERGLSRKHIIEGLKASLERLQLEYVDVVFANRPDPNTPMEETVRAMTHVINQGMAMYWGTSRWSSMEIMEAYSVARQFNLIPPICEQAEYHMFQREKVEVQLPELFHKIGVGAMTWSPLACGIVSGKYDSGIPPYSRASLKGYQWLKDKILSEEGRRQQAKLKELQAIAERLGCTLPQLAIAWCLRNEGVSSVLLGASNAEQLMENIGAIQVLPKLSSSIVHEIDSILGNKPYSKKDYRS

| Compound | cell count [1] | inhibition [1] | inhibition [2] | nuclei count [2] [%] | z-score [3, 10] | z-score [3, 11] | z-score [3, 12] | inhibition [4] | fluorescence slope [5] | NADPH fluorescence slope [6] | slope [7] | outcome [8] | inhibition [9] |
| --- | --- | --- | --- | --- | --- | --- | --- | --- | --- | --- | --- | --- | --- |
| COc1ccc(-c2ncncc2-c2csc(C)n2)c(O)c1 | 573 | -4.5% (inactive) | -141% (inactive) | 135 | 0.355 | -1.54 | -0.34 | 1.9e-07% (inactive) | -0.509 (inactive) | -3.3e-05 (inactive) | 0.00463 (inactive) | inactive | 3.68% (inactive) |
| Cc1occc1C(=O)OCC(=O)Nc1ccc(F)cc1 | 527 | -1.1% (inactive) | -31.2% (inactive) | 113 | -1.12 | -1.15 | 1.8 | 29.3% (inactive) | -0.56 (inactive) | -4.4e-05 (inactive) | 0.00567 (inactive) | inactive | 1.09% (inactive) |
| CCNC(=O)Nn1c(C)nnc1C | 604 | 5% (inactive) | 15.6% (inactive) | 129 | -0.49 | 0.191 | -0.43 | -8.27% (inactive) | -0.469 (inactive) | -0.000298 (inactive) | 0.00578 (inactive) | inactive | 7.13% (inactive) |
| CN(C)c1ccc(C=NCCC2(O)CCOC(C)(C)C2)cc1 (stereo unspecified) | 326 | -27% (inactive) | -218% (inactive) | 173 | -0.673 | -1.17 | -0.362 | 8.76% (inactive) | -0.416 (inactive) | -0.000167 (inactive) | 0.00576 (inactive) | inactive | -4.27% (inactive) |
| COCc1[nH]nc2c1C(c1ccnc3ccccc13)C(C#N)=C(N)O2 (stereo unspecified) | 589 | -5% (inactive) | 26.1% (inactive) | 102 | 0.598 | -2.1 | -0.301 | 29.9% (inactive) | -0.519 (inactive) | -1.8e-05 (inactive) | 0.00587 (inactive) | inactive | 15.7% (inactive) |
| Cn1c(=NCC(O)COc2ccccc2)sc2ccccc21 (stereo unspecified) | 482 | 7.1% (inactive) | -85.2% (inactive) | 167 | 0.424 | -0.57 | 0.805 | -8.95% (inactive) | -0.367 (inactive) | -3.8e-05 (inactive) | 0.00465 (inactive) | inactive | 16.2% (inactive) |
| CN1C2C=C3C(C#N)=C(N)C(C#N)(C#N)[C@@H](c4ccsc4)[C@@H]3C1CC2 (stereo partly specified) | 589 | -9.3% (inactive) | 24% (inactive) | 148 | 1.76 | -1 | -0.0532 | 28.1% (inactive) | -0.396 (inactive) | 4.1e-06 (inactive) | 0.00648 (inactive) | inactive | 6.82% (inactive) |
| COc1ccc(CN2CCC(=O)NC2=O)cc1 | 670 | -14.7% (inactive) | -450% (inactive) | 162 | 0.756 | -1.36 | 0.0301 | 9.39% (inactive) | -0.502 (inactive) | -3.7e-05 (inactive) | 0.00539 (inactive) | inactive | 2.33% (inactive) |
| Cc1nc(-c2c(-c3ccc(O)cc3O)noc2C(F)(F)F)cs1 | 518 | -18.3% (inactive) | -135% (inactive) | 163 | 0.818 | -0.387 | 0.0899 | 20.2% (inactive) | -0.468 (inactive) | -0.000226 (inactive) | 0.00467 (inactive) | inactive | 20.1% (inactive) |
| CCN(CC)CCNc1nc2c(c(=O)[nH]c(=O)n2C)n1CCOc1ccccc1 | 501 | -1.2% (inactive) | -206% (inactive) | 135 | 0.0299 | -1.12 | -0.109 | 12.3% (inactive) | -0.534 (inactive) | -4.4e-05 (inactive) | 0.00521 (inactive) | inactive | 0.39% (inactive) |
| O=C(NCCOCCOCCNC(=O)c1cccnc1)c1cccnc1 | 490 | 0.8% (inactive) | -165% (inactive) | 151 | -2.67 | -0.0249 | -0.654 | 34.8% (inactive) | -0.514 (inactive) | -7.5e-05 (inactive) | 0.00454 (inactive) | inactive | -5.31% (inactive) |
| COc1cccc(-c2nc(NCc3ccco3)c3ccccc3n2)c1O | 550 | 3% (inactive) | -7.1% (inactive) | 113 | 0.234 | 1.11 | 1.04 | -10.5% (inactive) | -0.282 (inactive) | -1.4e-05 (inactive) | 0.00506 (inactive) | inactive | 14.5% (inactive) |
